Experimental data: ChEMBL document CHEMBL4138126, “Synthesis, antiproliferative, anti-tubulin activity, and docking study of new 1,2,4-triazoles as potential combretastatin analogues” (Eur J Med Chem, 2017)

Tests used:
Assay type in all cases: functional
CCRF-CEM = assay: Growth inhibition of human CCRF-CEM cells assessed as cell growth at 10 uM after 48 hrs by sulforhodamine B assay; details: read-out: Activity
Summary of the method: (§1)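 NCI 60-cell-line panel screen (nine cancer types). Compounds added at single concentration 10^-5 M, cultures incubated 48 h; growth inhibition percentages reported.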

HL-60(TB) = assay: Growth inhibition of human HL-60(TB) cells assessed as cell growth at 10 uM after 48 hrs by sulforhodamine B assay; details: HL-60, 48 h, read-out: Activity
Summary of the method: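 Screened by the NCI in its 60-cell-line panel covering nine cancer types, including leukemia. Compounds were added at a single concentration, and the cultures were incubated for 48 h. Results are reported as percent growth inhibition.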

MOLT-4 = assay: Growth inhibition of human MOLT4 cells assessed as cell growth at 10 uM after 48 hrs by sulforhodamine B assay; details: MOLT-4, 48 h, read-out: Activity; summary of the method: as §1
RPMI-8226 = assay: Growth inhibition of human RPMI8226 cells assessed as cell growth at 10 uM after 48 hrs by sulforhodamine B assay; details: RPMI-8226, 48 h, read-out: Activity; summary of the method: as §1
SR = assay: Growth inhibition of human SR cells assessed as cell growth at 10 uM after 48 hrs by sulforhodamine B assay; details: read-out: Activity
Summary of the method: (§2)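 NCI 60-cell-line panel from nine tumour types (leukaemia, lung, colon, CNS, melanoma, ovarian, renal, prostate, breast). Each compound was added at one single concentration, and cultures were incubated for 48 h. Results are reported as percent growth inhibition.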

A549 = assay: Growth inhibition of human A549/ATCC cells assessed as cell growth at 10 uM after 48 hrs by sulforhodamine B assay; details: A549, 48 h, read-out: Activity; summary of the method: as §1
HOP-62 = assay: Growth inhibition of human HOP62 cells assessed as cell growth at 10 uM after 48 hrs by sulforhodamine B assay; details: HOP-62, 48 h, read-out: Activity; summary of the method: as §1
HOP-92 = assay: Growth inhibition of human HOP92 cells assessed as cell growth at 10 uM after 48 hrs by sulforhodamine B assay; details: HOP-92, 48 h, read-out: Activity; summary of the method: as §1
NCI-H322M = assay: Growth inhibition of human NCI-H322M cells assessed as cell growth at 10 uM after 48 hrs by sulforhodamine B assay; details: read-out: Activity; summary of the method: as §1
NCI-H522 = assay: Growth inhibition of human NCI-H522 cells assessed as cell growth at 10 uM after 48 hrs by sulforhodamine B assay; details: NCI-H522, 48 h, read-out: Activity; summary of the method: as §1
HCT-116 = assay: Growth inhibition of human HCT116 cells assessed as cell growth at 10 uM after 48 hrs by sulforhodamine B assay; details: HCT-116, 48 h, read-out: Activity; summary of the method: as §1
HCT-15 = assay: Growth inhibition of human HCT15 cells assessed as cell growth at 10 uM after 48 hrs by sulforhodamine B assay; details: HCT-15, 48 h, read-out: Activity; summary of the method: as §1
HT-29 = assay: Growth inhibition of human HT-29 cells assessed as cell growth at 10 uM after 48 hrs by sulforhodamine B assay; details: HT-29, 48 h, read-out: Activity; summary of the method: as §1
KM12 = assay: Growth inhibition of human KM12 cells assessed as cell growth at 10 uM after 48 hrs by sulforhodamine B assay; details: KM12, 48 h, read-out: Activity; summary of the method: as §1
SW-620 = assay: Growth inhibition of human SW620 cells assessed as cell growth at 10 uM after 48 hrs by sulforhodamine B assay; details: SW-620, 48 h, read-out: Activity; summary of the method: as §2
SF-268 = assay: Growth inhibition of human SF268 cells assessed as cell growth at 10 uM after 48 hrs by sulforhodamine B assay; details: SF-268, 48 h, read-out: Activity; summary of the method: as §1
SF-539 = assay: Growth inhibition of human SF539 cells assessed as cell growth at 10 uM after 48 hrs by sulforhodamine B assay; details: SF-539, 48 h, read-out: Activity; summary of the method: as §1
SNB-75 = assay: Growth inhibition of human SNB75 cells assessed as cell growth at 10 uM after 48 hrs by sulforhodamine B assay; details: SNB-75, 48 h, read-out: Activity; summary of the method: as §2
U-251 = assay: Growth inhibition of human U251 cells assessed as cell growth at 10 uM after 48 hrs by sulforhodamine B assay; details: U-251, 48 h, read-out: Activity; summary of the method: as §2
LOX IMVI = assay: Growth inhibition of human LOXIMVI cells assessed as cell growth at 10 uM after 48 hrs by sulforhodamine B assay; details: read-out: Activity; summary of the method: as §1
Malme-3M = assay: Growth inhibition of human MALME-3M cells assessed as cell growth at 10 uM after 48 hrs by sulforhodamine B assay; details: read-out: Activity; summary of the method: as §1
SK-MEL-2 = assay: Growth inhibition of human SK-MEL-2 cells assessed as cell growth at 10 uM after 48 hrs by sulforhodamine B assay; details: SK-MEL-2, 48 h, read-out: Activity; summary of the method: as §1
OVCAR-4 = assay: Growth inhibition of human OVCAR4 cells assessed as cell growth at 10 uM after 48 hrs by sulforhodamine B assay; details: OVCAR-4, 48 h, read-out: Activity; summary of the method: as §1
786-0 = assay: Growth inhibition of human 786-0 cells assessed as cell growth at 10 uM after 48 hrs by sulforhodamine B assay; details: 786-0, 48 h, read-out: Activity; summary of the method: as §1
A498 = assay: Growth inhibition of human A498 cells assessed as cell growth at 10 uM after 48 hrs by sulforhodamine B assay; details: A498, 48 h, read-out: Activity; summary of the method: as §1
ACHN = assay: Growth inhibition of human ACHN cells assessed as cell growth at 10 uM after 48 hrs by sulforhodamine B assay; details: read-out: Activity; summary of the method: as §1
TK-10 = assay: Growth inhibition of human TK10 cells assessed as cell growth at 10 uM after 48 hrs by sulforhodamine B assay; details: TK-10, 48 h, read-out: Activity; summary of the method: as §2
UO-31 = assay: Growth inhibition of human UO31 cells assessed as cell growth at 10 uM after 48 hrs by sulforhodamine B assay; details: UO-31, 48 h, read-out: Activity; summary of the method: as §2
PC-3 = assay: Growth inhibition of human PC3 cells assessed as cell growth at 10 uM after 48 hrs by sulforhodamine B assay; details: PC-3, 48 h, read-out: Activity; summary of the method: as §1
DU-145 = assay: Growth inhibition of human DU145 cells assessed as cell growth at 10 uM after 48 hrs by sulforhodamine B assay; details: DU-145, 48 h, read-out: Activity; summary of the method: as §1
MCF7 = assay: Growth inhibition of human MCF7 cells assessed as cell growth at 10 uM after 48 hrs by sulforhodamine B assay; details: MCF7, 48 h, read-out: Activity; summary of the method: as §1
MDA-MB-231 = assay: Growth inhibition of human MDA-MB-231 cells assessed as cell growth at 10 uM after 48 hrs by sulforhodamine B assay; details: MDA-MB-231, 48 h, read-out: Activity; summary of the method: as §1
BT-549 = assay: Growth inhibition of human BT549 cells assessed as cell growth at 10 uM after 48 hrs by sulforhodamine B assay; details: BT-549, 48 h, read-out: Activity; summary of the method: as §1

Compound	growth at 10 µM (CCRF-CEM)	growth at 10 µM (HL-60(TB))	growth at 10 µM (MOLT-4)	growth at 10 µM (RPMI-8226)	growth at 10 µM (SR)	growth at 10 µM (A549)	growth at 10 µM (HOP-62)	growth at 10 µM (HOP-92)	growth at 10 µM (NCI-H322M)	growth at 10 µM (NCI-H522)	growth at 10 µM (HCT-116)	growth at 10 µM (HCT-15)	growth at 10 µM (HT-29)	growth at 10 µM (KM12)	growth at 10 µM (SW-620)	growth at 10 µM (SF-268)	growth at 10 µM (SF-539)	growth at 10 µM (SNB-75)	growth at 10 µM (U-251)	growth at 10 µM (LOX IMVI)	also measured
CCOc1ccc(-n2nc(C(=O)Nc3cc(OC)c(OC)c(OC)c3)nc2-c2cc(OC)c(OC)c(OC)c2)cc1	66.5%	98.2%	67.5%	55.7%	40.7%	86.9%	95.7%	69.9%	89.2%	65.9%	75.8%	82.1%	84.6%	81.8%	95.5%	92.1%	87.8%	65.6%	85.1%	89%	growth at 10 µM (Malme-3M): 85.2%; growth at 10 µM (SK-MEL-2): 85.6%; growth at 10 µM (OVCAR-4): 68.1%; growth at 10 µM (786-0): 77.1%; growth at 10 µM (A498): 67.3%; growth at 10 µM (ACHN): 85.7%; growth at 10 µM (TK-10): 104%; growth at 10 µM (UO-31): 52.6%; growth at 10 µM (PC-3): 70.2%; growth at 10 µM (DU-145): 99.1%; growth at 10 µM (MCF7): 83.2%; growth at 10 µM (MDA-MB-231): 50.5%; growth at 10 µM (BT-549): 91.5%
CCOc1ccc(-n2nc(C(=O)Nc3cccc(OC)c3)nc2-c2cc(OC)c(OC)c(OC)c2)cc1	51.9%	87.5%	62.5%	27.9%	52.6%	68.2%	91.9%	67.2%	79.8%	57.9%	67.3%	74.3%	78.3%	71.2%	99.7%	80.7%	90.2%	68.1%	78.5%	80.8%	growth at 10 µM (Malme-3M): 91.7%; growth at 10 µM (SK-MEL-2): 86.9%; growth at 10 µM (OVCAR-4): 75.1%; growth at 10 µM (786-0): 84.8%; growth at 10 µM (A498): 78.8%; growth at 10 µM (ACHN): 77.9%; growth at 10 µM (TK-10): 93.6%; growth at 10 µM (UO-31): 50.9%; growth at 10 µM (PC-3): 59%; growth at 10 µM (DU-145): 94.8%; growth at 10 µM (MCF7): 83.5%; growth at 10 µM (MDA-MB-231): 55.1%; growth at 10 µM (BT-549): 72.3%
CCOc1ccc(-n2nc(C(=O)Nc3ccc(F)c(F)c3)nc2-c2cc(OC)c(OC)c(OC)c2)cc1	44.1%	89%	50%	12.3%	64%	62%	89.1%	67%	73%	61.1%	51.2%	63.8%	74.6%	56.7%	89.9%	84.9%	96.6%	74.4%	70.3%	66.4%	growth at 10 µM (Malme-3M): 86.7%; growth at 10 µM (SK-MEL-2): 78.4%; growth at 10 µM (OVCAR-4): 66.1%; growth at 10 µM (786-0): 85%; growth at 10 µM (A498): 68.9%; growth at 10 µM (ACHN): 64.5%; growth at 10 µM (TK-10): 87.4%; growth at 10 µM (UO-31): 42.6%; growth at 10 µM (PC-3): 47.1%; growth at 10 µM (DU-145): 80%; growth at 10 µM (MCF7): 78.8%; growth at 10 µM (MDA-MB-231): 63.1%; growth at 10 µM (BT-549): 65.5%
